Measured values: PMC10395482 (Heliyon, 2023)

What was measured:
MHCC97L xenograft = experiment: MHCC97L subcutaneous xenograft; type: in vivo, BALB/c nude mice; conditions: 14 days
Outline: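 Five-week-old male BALB/c nude mice received MHCC97L cells subcutaneously in the axilla (1 × 10^7 cells in 0.1 mL saline). At 50 mm3 they were randomized to groups and given the test compound in saline by tail vein (10, 20, 30 mg/kg; 0.1 mL/20 g). Tumor volume, calculated as (short diameter)2 × long diameter/2, and body weight were recorded every 2 days. Mice were sacrificed after 14 days; one-way ANOVA with Dunnett's test was used.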

[1] = system: chick embryo chorioallantoic membrane; experiment: Chick chorioallantoic membrane; type: in vivo; conditions: VEGF 0.5 μg, 48 h; n = 5
Outline: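 Fertilized eggs were held at 37 °C and 60% humidity for 5 days and turned 180° every 24 h. On day 6 the shell was opened along the air chamber and sterile rubber rings were placed at the aorta. Test compound in saline (0, 10, 50, 250 μM; 50 μL) was added inside the ring, and eggs were sealed for 48 h. Vascular density was calculated as vessel area/view area from stereomicroscope images.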

Molecule	Tumor Inhibition Rate (MHCC97L xenograft; PTK787 50 mg/kg, n = 5) [%]	Tumor Weight (MHCC97L xenograft; PTK787 50 mg/kg, mean ± SD, n = 5, *** p < 0.001 vs saline)	tumor growth, volume and weight (in words) (MHCC97L xenograft; SAIF 10, 20, 30 mg/kg or PTK787 50 mg/kg, vs control)	angiogenesis in CAM, VEGF alone [1]
Clc1ccc(Nc2nnc(Cc3ccncc3)c3ccccc23)cc1 [PTK787]	88.78	0.146 ± 0.049 *** g	decreased MHCC97L transplanted tumor growth and significantly reduced mean tumor volume	
VEGF				significantly increased neoangiogenesis
